In ChEMBL document CHEMBL1629583, “Establishment of in vitro susceptibility testing methodologies and comparative activities of piperacillin in combination with the penem {beta}-lactamase inhibitor BLI-489” (2009):
Values after ≈ are worked out from the molar mass of the structure shown.

Assays:
Type in all cases: functional
Burkholderia cepacia = test: Antimicrobial activity against Burkholderia cepacia clinical isolate after 18 to 22 hrs by broth microdilution method in presence of beta-lactamase inhibitor Tazobactam
Procedure, shortened: (§1)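 Piperacillin-tazobactam was tested on recent clinical isolates by CLSI broth microdilution in Mueller-Hinton II broth, with tazobactam at constant 4 μg/ml. Wells held 10^5 CFU/ml and were incubated 18 to 22 h at 35°C in ambient air. MIC was the lowest concentration with no growth visible to the unaided eye.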

[1] = system: Haemophilus parainfluenzae; test: Antimicrobial activity against Haemophilus parainfluenzae clinical isolate after 18 to 22 hrs by broth microdilution method in presence of beta-lactamase inhibitor BLI-489
Procedure, shortened: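 Haemophilus isolates were tested in Haemophilus test medium by CLSI broth microdilution. Serial piperacillin dilutions carried BLI-489 fixed at 4 μg/ml. Inoculum was 10^5 CFU/ml, incubated 18 to 22 h at 35°C in ambient air. MIC was the lowest concentration completely inhibiting growth by eye.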

Moraxella catarrhalis = test: Antimicrobial activity against Moraxella catarrhalis clinical isolate after 18 to 22 hrs by broth microdilution method in presence of beta-lactamase inhibitor BLI-489
Procedure, shortened: (§2)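 CLSI broth microdilution in Mueller-Hinton II broth. Serial dilutions of piperacillin were tested with BLI-489 held at a constant 4 μg/ml. Inoculum was 10^5 CFU/ml. Plates were incubated 18 to 22 h at 35°C in ambient air. MIC was the lowest concentration giving complete growth inhibition by unaided eye.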

Enterococcus faecalis = test: Antimicrobial activity against Enterococcus faecalis clinical isolate after 18 to 22 hrs by broth microdilution method in presence of beta-lactamase inhibitor BLI-489
Procedure, shortened: (§3)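 CLSI broth microdilution in Mueller-Hinton II broth. Piperacillin serial dilutions were combined with BLI-489 held constant at 4 μg/ml. Inoculum was 10^5 CFU/ml. Plates were incubated 18 to 22 h at 35°C in ambient air. MIC was the lowest concentration completely inhibiting growth seen by the unaided eye. Piperacillin-tazobactam interpretive criteria were applied.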

Enterococcus faecium = test: Antimicrobial activity against Enterococcus faecium clinical isolate after 18 to 22 hrs by broth microdilution method in presence of beta-lactamase inhibitor BLI-489; procedure, shortened: as §2
Streptococcus pneumoniae [2] = test: Antimicrobial activity against penicillin-susceptible Streptococcus pneumoniae clinical isolate after 18 to 22 hrs by broth microdilution method in presence of beta-lactamase inhibitor BLI-489
Procedure, shortened: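 Streptococci were tested by CLSI broth microdilution in Mueller-Hinton II broth plus 5% lysed horse blood. Piperacillin was serially diluted with BLI-489 fixed at a constant 4 μg/ml. Inoculum was 10^5 CFU/ml, with 18 to 22 h at 35°C in ambient air. MIC was the lowest concentration completely inhibiting growth by eye.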

Streptococcus pneumoniae [3] = test: Antimicrobial activity against penicillin-resistant Streptococcus pneumoniae clinical isolate after 18 to 22 hrs by broth microdilution method in presence of beta-lactamase inhibitor BLI-489
Procedure, shortened: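 CLSI broth microdilution in Mueller-Hinton II broth with 5% lysed horse blood. Antibiotic in serial dilution with the β-lactamase inhibitor held at a constant 4 μg/ml. Inoculum 10^5 CFU/ml. Incubated 18 to 22 h at 35°C in ambient air. MIC is the lowest concentration with no growth visible to the eye.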

Streptococcus agalactiae = test: Antimicrobial activity against Streptococcus agalactiae clinical isolate after 18 to 22 hrs by broth microdilution method in presence of beta-lactamase inhibitor BLI-489
Procedure, shortened: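 Streptococci were tested by CLSI broth microdilution in Mueller-Hinton II broth plus 5% lysed horse blood. Piperacillin dilutions contained a constant 4 μg/ml BLI-489. Inoculum was 10^5 CFU/ml, incubated 18 to 22 h at 35°C in air. MIC was the lowest concentration with no visible growth.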

Bacteroides uniformis = test: Antimicrobial activity against Bacteroides uniformis clinical isolate after 18 to 22 hrs by broth microdilution method in presence of beta-lactamase inhibitor BLI-489
Clostridium perfringens = test: Antimicrobial activity against Clostridium perfringens clinical isolate after 18 to 22 hrs by broth microdilution method
[4] = system: Peptostreptococcus anaerobius; test: Antimicrobial activity against Peptostreptococcus anaerobius clinical isolate after 18 to 22 hrs by broth microdilution method in presence of beta-lactamase inhibitor BLI-489
Escherichia coli = test: Antimicrobial activity against class A extended spectrum beta-lactamase- and class D OXA- producing Escherichia coli clinical isolate after 18 to 22 hrs by broth microdilution method in presence of beta-lactamase inhibitor BLI-489; procedure, shortened: as §2
Klebsiella pneumoniae [5] = test: Antimicrobial activity against Klebsiella pneumoniae clinical isolate after 18 to 22 hrs by broth microdilution method in presence of beta-lactamase inhibitor BLI-489; procedure, shortened: as §2
Klebsiella pneumoniae [6] = test: Antimicrobial activity against class A extended spectrum beta-lactamase- and class D OXA- producing Klebsiella pneumoniae clinical isolate after 18 to 22 hrs by broth microdilution method in presence of beta-lactamase inhibitor BLI-489; procedure, shortened: as §2
Klebsiella pneumoniae [7] = test: Antimicrobial activity against AmpC- producing Klebsiella pneumoniae clinical isolate after 18 to 22 hrs by broth microdilution method in presence of beta-lactamase inhibitor Tazobactam; procedure, shortened: as §1
Klebsiella pneumoniae [8] = test: Antimicrobial activity against AmpC- producing Klebsiella pneumoniae clinical isolate after 18 to 22 hrs by broth microdilution method in presence of beta-lactamase inhibitor BLI-489; procedure, shortened: as §3
Providencia rettgeri = test: Antimicrobial activity against Providencia rettgeri clinical isolate after 18 to 22 hrs by broth microdilution method in presence of beta-lactamase inhibitor BLI-489; procedure, shortened: as §2
Providencia stuartii = test: Antimicrobial activity against Providencia stuartii clinical isolate after 18 to 22 hrs by broth microdilution method in presence of beta-lactamase inhibitor Tazobactam
Procedure, shortened: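 Piperacillin-tazobactam was tested by CLSI broth microdilution in Mueller-Hinton II broth against clinical isolates. Inoculum was 10^5 CFU/ml, with 18 to 22 h incubation at 35°C in ambient air. MIC was read as the lowest concentration completely inhibiting visible growth.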

Acinetobacter baumannii = test: Antimicrobial activity against Acinetobacter baumannii clinical isolate after 18 to 22 hrs by broth microdilution method in presence of beta-lactamase inhibitor Tazobactam; procedure, shortened: as §1
Acinetobacter johnsonii = test: Antimicrobial activity against Acinetobacter johnsonii clinical isolate after 18 to 22 hrs by broth microdilution method in presence of beta-lactamase inhibitor BLI-489; procedure, shortened: as §3
Acinetobacter lwoffii = test: Antimicrobial activity against Acinetobacter lwoffii clinical isolate after 18 to 22 hrs by broth microdilution method in presence of beta-lactamase inhibitor BLI-489; procedure, shortened: as §3

Work on `CCN1CCN(C(=O)N[C@@H](C(=O)N[C@@H]2C(=O)N3[C@@H]2SC(C)(C)[C@@H]3C(=O)O)c2ccccc2)C(=O)C1=O` [PIPERACILLIN] yielded an MIC50 (Burkholderia cepacia) of 4 µg/mL, an MIC90 (Burkholderia cepacia) of 64 µg/mL and an MIC [1] of no more than 0.004 µg/mL. It also gave an MIC50 [1] of no more than 0.004 µg/mL, an MIC90 [1] of no more than 0.004 µg/mL and an MIC (Moraxella catarrhalis) of no more than 0.004 µg/mL. It also gave an MIC50 (Moraxella catarrhalis) of no more than 0.004 µg/mL, an MIC90 (Moraxella catarrhalis) of 0.015 µg/mL and an MIC50 (Enterococcus faecalis) of 2 µg/mL. It also gave an MIC90 (Enterococcus faecalis) of 4 µg/mL, an MIC50 (Enterococcus faecium) of 4 µg/mL and an MIC90 (Enterococcus faecium) greater than 128 µg/mL. For the same molecule, the MIC (Streptococcus pneumoniae [2]) was no more than 0.004 µg/mL, the MIC50 (Streptococcus pneumoniae [2]) was no more than 0.004 µg/mL and the MIC90 (Streptococcus pneumoniae [2]) was no more than 0.004 µg/mL. For the same molecule, the MIC50 (Streptococcus pneumoniae [3]) was 2 µg/mL, the MIC90 (Streptococcus pneumoniae [3]) was 4 µg/mL and the MIC50 (Streptococcus agalactiae) was no more than 0.004 µg/mL. It also gave an MIC90 (Streptococcus agalactiae) of 0.03 µg/mL, an MIC50 (Bacteroides uniformis) of 4 µg/mL and an MIC90 (Bacteroides uniformis) of 8 µg/mL. For the same molecule, the MIC50 (Clostridium perfringens) was 0.06 µg/mL (≈ 0.116 µM), the MIC90 (Clostridium perfringens) was 0.25 µg/mL (≈ 0.483 µM) and the MIC [4] was no more than 0.015 µg/mL. The MIC50 [4] was no more than 0.015 µg/mL, the MIC90 [4] was no more than 0.015 µg/mL and the MIC (Escherichia coli) was 2 µg/mL. The MIC50 (Escherichia coli) was 2 µg/mL, the MIC90 (Escherichia coli) was 16 µg/mL and the MIC50 (Klebsiella pneumoniae [5]) was 2 µg/mL. The MIC90 (Klebsiella pneumoniae [5]) was 8 µg/mL, the MIC50 (Klebsiella pneumoniae [6]) was 8 µg/mL and the MIC90 (Klebsiella pneumoniae [6]) was 64 µg/mL. The MIC50 (Klebsiella pneumoniae [7]) was 32 µg/mL, the MIC90 (Klebsiella pneumoniae [7]) was greater than 128 µg/mL and the MIC50 (Klebsiella pneumoniae [8]) was 16 µg/mL. It also gave an MIC90 (Klebsiella pneumoniae [8]) greater than 128 µg/mL, an MIC50 (Providencia rettgeri) of 1 µg/mL and an MIC90 (Providencia rettgeri) of 8 µg/mL. It also gave an MIC50 (Providencia stuartii) of 2 µg/mL, an MIC90 (Providencia stuartii) of 16 µg/mL and an MIC50 (Acinetobacter baumannii) greater than 128 µg/mL. For the same molecule, the MIC90 (Acinetobacter baumannii) was greater than 128 µg/mL, the MIC50 (Acinetobacter johnsonii) was 4 µg/mL and the MIC90 (Acinetobacter johnsonii) was 16 µg/mL. It also gave an MIC50 (Acinetobacter lwoffii) of 4 µg/mL and an MIC90 (Acinetobacter lwoffii) of 16 µg/mL.
